Reference: the RNAGym collection of RNA variant scans (doi:10.1126/science.aae0568)
This sample holds only a part of the variants without activity.

B1: tRNA (parent)
chain: GUUCCGUUGGCGUAAUGGUAACGCGUCUCCCUCCUAAGGAGAAGACUGCGGGUUCGAGUCCCGUACGGAACG

Variants of: B1
Assay: yeast fitness relative to wild type (ratio to wild type); higher = fitter; tRNA-Arg(CCU), competitive growth, 37 C, YPD
Outline: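 Genotype frequency changes were the basis for Darwinian fitness relative to wild type. The frequencies came from 100-nucleotide paired-end sequencing of gene amplicons from the start population and each end population of pooled yeast strains with tRNA-Arg(CCU) gene variants at the native locus. Competition ran in YPD at 37°C for 24 hours in six replicates, genotypes needed ≥ 100 starting reads, and estimates < 0.5 were set to 0.5.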

Variant | yeast fitness
GUUCCGUUGGCGUAAUGGUAACGCGUCUCCCUCGUAAGGAGAAGUCUGCGGGUUCGAGUCCCGUACGCAACG | 0.578
GUUCCGUUGGCGUAAUGGUAACGCGUCUCCCUCGUAAGGAGAAGACUGCGGGUUCGAGUCCCGUACGGUACG | 0.631
GUUCCGUUGGCGUAAUGGUAACGCGUCUCCCUCGUAAGGAGAAGACUGCGGGUUCGAGUCCCGUACGGCACG | 0.589
GUUCCGUUGGCGUAAUGGUAACGCGUCUCCCUCGUAAGGAGAAGCCUGCGGGUUCGCGUCCCGUACGGAACG | 0.514
GUUCCGUUGGCGUAAUGGUAACGCGUCUCCCUCGUAAGGAGAAGACUGCGGGUUCGAGUCCCGUUCGGAGCG | ≤ 0.5
GUUCCGUUGGCGUAAUGGUAACGCGUCUCCCUCGUAAGGUGAAGACUGCGGGUUCGAGUCCCGUACGGAACG | 0.596
GUUCCGUUGGCGUAAUGGUAACGCGUCUCCCUCGUAAGGAGGAGACUGCGGGUUCGAGUCCCGUACGGAACG | 0.716
GUUCCGUUGGCGUAAUGGUAACGCGUCUCCCUCGUAAGGAGAUGACUGAGGGUUCGAGUCCCGUACGGUACG | 0.584
GUUCCGUUGGCGUAAUGGUAACGCGUCUCCCUCGUAAGGAGGAGACUCCGGGUUCGAGUCCCGUACGGAACG | 0.531
GUUCCGUUGGCGUAAUGGUAACGCGUCUCCCUCGUAAGGAGCAGACUGCGGGUUAGAGUUCCGUACGGAACG | ≤ 0.5
GUUCCGUUGGCGUAAUGGUAACGCGUCUCCCUCGUAAGGAGAAGACUGCGGGUUCGGGUCUCGUACGGAACG | ≤ 0.5
GUUCCGUUGGCGUAAUGGUAACGCGUCUCCCUCGUAAGGAGAAGCCUGCGGGUUCGCGUCCCGUGCGGAACG | ≤ 0.5
GUUCCGUUGGCGUAAUGGUAACGCGUCUCCCUCGUAAGGGUAAGAGUGCGGGUUCGUGUCUCGUACGGAACG | ≤ 0.5
GUUCCGUUGGCGUAAUGGUAACGCGUCUCCCUCGUAAGGAGUAGACUGCGGGUUCGAGUCUCGUACGGAACG | ≤ 0.5
GUUCCGUUGGCGUAAUGGUAACGCGUCUCCCUCGUAAGGAGAAGACUGCGGGUUCGAGUCCCGUUAGGAACG | ≤ 0.5
GUUCCGUUGGCGUAAUGGUAACGCGUCUCCCUCGUAAGGAGAAGCCUGCGAGUUCGAGUCCCGUUCGGAACG | 0.617
GUUCCGUUGGCGUAAUGGUAACGCGUCUCCCUCGUAAGGAGACGACUGCCGGUUCGAGUCCCGUACGGAACG | ≤ 0.5
GUUCCGUUGGCGUAAUGGUAACGCGUCUCCCUCGUAAGGAGAAGAAUGCGGGUUCGAGUCCCGUACGGAACG | 0.615
GUUCCGUUGGCGUAAUGGUAACGCGUCUCCCUCGUAAGGAGAUGACUGAGGGUUCGAGUCCCGUACGGAACG | 0.737

Variant | yeast fitness
GUUCCGUUGGCGUAAUGGUAACGCGUCUCCCUCGUAAGGAGAAGACUGCGGGUUCGAGUCCCGUACGGAUCG | 0.597
GUUCCGUUGGCGUAAUGGUAACGCGUCUCCCUCGUAAGGAGAAGACUGCGGGUUCGAGUCCCGUACGGACCG | 0.585
GUUCCGUUGGCGUAAUGGUAACGCGUCUCCCUCGUAAGGAGAAGACUGCGGGUUCGAGUCCCGUACGGAGCG | 0.586
GUUCCGUUGGCGUAAUGGUAACGCGUCUCCCUCGUAAGGAGGAGACUGCGGGUUCGAGUCCCGUAUGGAACG | 1.03
GUUCCGUUGGCGUAAUGGUAACGCGUCUCCCUCGUAAGGAGAAGAAUGCGGGUUCGAGUCCUGUACGGCACG | ≤ 0.5
GUUCCGUUGGCGUAAUGGUAACGCGUCUCCCUCGUAAGGAGAAGACUGCGGGUUCGAGUCCCGUUCGGAACG | 0.581
GUUCCGUUGGCGUAAUGGUAACGCGUCUCCCUCGUAAGGAGAAGACUGCGGGUUCGAGUCCCGUGCGGAACG | 0.765
GUUCCGUUGGCGUAAUGGUAACGCGUCUCCCUCGUAAGGAGAAGACUGCGGGUUCGAGUCCCGUCCGGAACG | 0.65
GUUCCGUUGGCGUAAUGGUAACGCGUCUCCCUCGUAAGGAGAAGGCUGCGGGUUCGAGUUCCGUACGGUACG | ≤ 0.5
GUUCCGUUGGCGUAAUGGUAACGCGUCUCCCUCGUAAGGGGAAGACUGCGGGAUCGAGUCCCGUACGCAACG | ≤ 0.5
GUUCCGUUGGCGUAAUGGUAACGCGUCUCCCUCGUAAGGAGAAGUCUGCGGGUUCGAGUCCCGUACGGAACG | 0.567
GUUCCGUUGGCGUAAUGGUAACGCGUCUCCCUCGUAAGGGGAAGAGUGAGGGUUCGAGUCCCGUAAGGUACG | ≤ 0.5
GUUCCGUUGGCGUAAUGGUAACGCGUCUCCCUCGUAAGGUGACGACUGGAGGUUCGAGUUCCGUACGGAACG | ≤ 0.5
GUUCCGUUGGCGUAAUGGUAACGCGUCUCCCUCGUAAGGAGAAGACUGCGGGUUCGGGUCCCGUGUGGAACG | 0.58
GUUCCGUUGGCGUAAUGGUAACGCGUCUCCCUCGUAAGGAGUAGACUGCGGGUUCGAGUCCCGUACGCAACG | ≤ 0.5
GUUCCGUUGGCGUAAUGGUAACGCGUCUCCCUCGUAAGGAGACGACUGCGGGUUCGAGUCCCGUACGGAACG | 0.594
GUUCCGUUGGCGUAAUGGUAACGCGUCUCCCUCGUAAGGAGAUGACUGCGGGUUCGAGUCCCGUACGGAACG | 0.625
GUUCCGUUGGCGUAAUGGUAACGCGUCUCCCUCGUAAGGAGGAGACUGAGGGUUCGAGUCCCGUACGGAACG | ≤ 0.5
GUUCCGUUGGCGUAAUGGUAACGCGUCUCCCUCGUAAGGAGGACACUGCGGGUUCGAGUCCCGUAAGGAACG | ≤ 0.5
